In the RNAGym collection of RNA variant scans (doi:10.1126/science.aae0568):
This sample holds only a part of the variants without activity.

B1: tRNA (parent)
chain: GUUCCGUUGGCGUAAUGGUAACGCGUCUCCCUCCUAAGGAGAAGACUGCGGGUUCGAGUCCCGUACGGAACG

Variants of: B1
Assay: yeast fitness relative to wild type (ratio to wild type); higher = fitter; tRNA-Arg(CCU), competitive growth, 37 C, YPD
Procedure, shortened: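 Start and end populations of a pooled competition were compared by 100-nucleotide paired-end sequencing of gene amplicons. The Saccharomyces cerevisiae strains carried tRNA-Arg(CCU) gene variants at the native genomic locus, synthesised with a 3% per-site mutation rate at 69 sites, and competed in YPD at 37°C for 24 hours in six parallel replicates. Darwinian fitness relative to wild type was based on the change in genotype frequencies. Genotypes required ≥ 100 starting reads, and estimates < 0.5 were set to 0.5.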

Variant	yeast fitness
C5A G17A C66U	0.587
C5A C31G A40G	0.529
C5A C33A G39C G51C C62U A69C	≤ 0.5
C5A A42G G51C	≤ 0.5
C5A C11G G51A	0.538
C5A C30A G44A	0.584
C5A A20C U64A G67A	≤ 0.5
C5A G6C G10A A42C	≤ 0.5
C5A C11G C27U G41C	≤ 0.5
C5A G52C C66U	≤ 0.5
C5A A40C C46U G52C	0.547
C5A C46A G56C G68A A70G	≤ 0.5
C5A C27G A57C	≤ 0.5
C5A G23C A65G	0.532
C5A C29U A45C	0.546
C5A A20U C29A	≤ 0.5
C5A A14U G50A A57U A70G	≤ 0.5
C5A A36U G39A A45G G63U	≤ 0.5
C5A C29A C34G G68C	≤ 0.5
C5A C30A C34U C46U	≤ 0.5
C5A G18C U35G A57C U64A	≤ 0.5
C5A C33G C34U	≤ 0.5
C5A G48C G67C	0.591
C5A U13A U35A U59C	0.661

Variant	yeast fitness
C5A A15C C29A G39A C60G A70G	≤ 0.5
C5A U13G	0.841
C5A U7C C34U C66U	≤ 0.5
C5A A65C	0.839
C5A A36G C66U	0.655
C5A C34A C46U A57G	≤ 0.5
C5A G50A G68C	≤ 0.5
C5A U7A A21G	≤ 0.5
C5A G10C G12A G23A	≤ 0.5
C5A U8C C11U C31A A37U G67C	≤ 0.5
C5A G25A C33G C46A C66A	≤ 0.5
C5A C24G U26A C29G U32A G48A C66G G67U	≤ 0.5
C5A C11G A40G G67C A69U	≤ 0.5
C5A G12A C33U	≤ 0.5
C5A A20U	0.781
C5A G25C C66G	≤ 0.5
C5A A36G G44A U47C A70U	≤ 0.5
C5A C11G G48C	≤ 0.5
C5A A37U C66U	≤ 0.5
C5A C62U	0.954
C5A U7C C29U C66U	≤ 0.5
C5A C30U G68U	0.567
C5A C24U A37G A40G A42U C49U	≤ 0.5
C5A C30A A43U A57G	≤ 0.5

Variant	yeast fitness
C5A A14U U53A	≤ 0.5
C5A C60G C61G	0.544
C5A G12A G18A A65U	≤ 0.5
C5A A20C C29U C34A C46A G50A A57U C66U	≤ 0.5
C5A C29G C61A	≤ 0.5
C5A G12A G18A	≤ 0.5
C5A C60U A70G	≤ 0.5
C5A C60G	0.551
C5A G25A U28C C31U A40C A42G	≤ 0.5
C5A C29U A57G U59C	≤ 0.5
C5A C24G C29G A40C A43U U47A C60A	≤ 0.5
C5A C30U G52A	≤ 0.5
C5A G12C	0.746
C5A A15C C29A A42C A45G G56C	≤ 0.5
C5A U8A U16G A20U A36G C60G	≤ 0.5
C5A A40C	0.727
C5A A15G C24U C29U C30G U35G	≤ 0.5
C5A C11A A42U U53A	0.616
C5A C27A	0.936
C5A G67C	1.03
C5A G17A G25A G48C	≤ 0.5
C5A C33U G67A	0.593
C5A U7G C29G C33U G44C A69C	≤ 0.5
C5A A37C C46U A65C	≤ 0.5

Variant	yeast fitness
C5A C30U A40U	0.621
C5A C11U G44C C49U	0.53
C5A A21U C24U C27G A70G	≤ 0.5
C5A U8G C27U A45G U53C	≤ 0.5
C5A G10C C24G	≤ 0.5
C5A G17A A43U C55U	≤ 0.5
C5A C27U C31G A43C C49G G52C U59A	≤ 0.5
C5A C22U C49A C62U	≤ 0.5
C5A C60U C61G	≤ 0.5
C5A A21U	0.621
C5A C24G U26A C29G U32A A65U	≤ 0.5
C5A C22G C27G A36U A40C A57U C66U	≤ 0.5
C5A A36G A42C A43U	≤ 0.5
C5A C22U G39A A45C	≤ 0.5
C5A G52A G58C	≤ 0.5
C5A A70G	0.922
C5A A21C C24A G50C	≤ 0.5
C5A G17C A42C A57C	≤ 0.5
C5A G39A U47A C55U G67A A69G	≤ 0.5
C5A C11G A21U C62U	≤ 0.5
C5A G18C C46U	0.557
C5A A14U U53A U59G	0.597
C5A G9A G25A A69U	≤ 0.5
C5A A36C A69C	0.539

Variant	yeast fitness
C5A A36U	0.678
C5A A36C	0.608
C5A C11G A21U	0.505
C5A G48A	0.871
C5A C30U	0.693
C5A G39A U47A G68C	≤ 0.5
C5A G39A G44A C62G C66G	≤ 0.5
C5A G52A G56A G58C	≤ 0.5
C5A C24G A69C	≤ 0.5
C5A C24G A69U	0.578
C5A G41A C55A	≤ 0.5
C5A C60G C66U G67A	≤ 0.5
C5A A21G G67C	0.933
C5A G18C G48C A65C	≤ 0.5
C5A C33G	0.698
C5A A69U A70C	0.768
C5A A20G G39C G52A	0.593
C5A G17A A21C C33G A43U	≤ 0.5
C5A A42G G63C	0.59
C5A U13C C29U G48C G52C A57C G58A	≤ 0.5
C5A C24U A37G A40G A42U C49U G67C A70G	≤ 0.5
C5A C24G A36G A65U	≤ 0.5
C5A G58C C60A A70C	≤ 0.5
C5A U8C A20G C34G A43U C66U	≤ 0.5

Variant	yeast fitness
C5A G51C G63C A65C A70U	≤ 0.5
C5A C11A	0.592
C5A A15C G39C	≤ 0.5
C5A A20G C29A G51C G67C	≤ 0.5
C5A C46A	0.97
C5A C11G G51A C61U	≤ 0.5
C5A A57U G68U A70G	0.541
C5A A69U	0.917
C5A C22G C31G	≤ 0.5
C5A C33G C34A A40C C55U A65C	≤ 0.5
C5A G18A G25A C31U U47C C61U	≤ 0.5
C5A G9A G10A A20G	≤ 0.5
C5A A40G C62U	≤ 0.5
C5A C11G C30U A36C A42G C61G	≤ 0.5
C5A G17A A36G	≤ 0.5
C5A G39C	0.673
C5A U7C C49A A69C	≤ 0.5
C5A C62G C66A	≤ 0.5
C5A U7C G48C	≤ 0.5
C5A A45U C55U G56A U59A C66G	≤ 0.5
C5A G25C G56C	≤ 0.5
C5A A15C C29U C46U U53A	0.52
C5A G48A C49G	0.682
C5A C29G A43G	≤ 0.5

Variant	yeast fitness
C5A C31G U47A	0.745
C5A A40U G67C	0.627
C5A A40G C49G	0.569
C5A C27G U47C A70U	0.578
C5A C11G G41C C49U	≤ 0.5
C5A U7C C30A C31U	≤ 0.5
C5A G6A U7A A43U G44A C46A	0.691
C5A C11A C30U C31A G58A G67C	0.548
C5A G9A G41A U64A	≤ 0.5
C5A A43U U47C	0.543
C5A G17A C46A C55A	≤ 0.5
C5A G23C C62U A69U	≤ 0.5
C5A A20G G41C A65U	≤ 0.5
C5A A40G C66U	0.549
C5A C11A C24U U26C C29U C31G A42G	≤ 0.5
C5A U8C A14G A21G A45C G56C	≤ 0.5
C5A C11U C34A A40U A42U C49A G50C A57C C66G	≤ 0.5
C5A G18C A45C G68A A70G	≤ 0.5
C5A C22A G50C G58A A69C	0.607
C5A G17A A36G G67A A69U	≤ 0.5
C5A C11U A21C	0.654
C5A U8C U13C A40G C62U	≤ 0.5
C5A C22U U35C C49U C66U	≤ 0.5
